Here are results for 31 compounds from ChEMBL document CHEMBL1131198, “From micromolar to nanomolar affinity: a systematic approach to identify the binding site of CGRP at the human calcitonin gene-related peptide 1 receptor” (J Med Chem, 1998).

Square brackets hold non-standard residues; d marks the D form. Peptide text beside a SMILES is read from it. Tic = O=C(O)[C@@H]1Cc2ccccc2CN1

The target of test [1] is Calcitonin gene-related peptide type 1 receptor (Homo sapiens, UniProt Q16602). Nature of the test: (§1) CGRP1 receptor affinity on human neuroblastoma cells SK-N-MC, which selectively express the human CGRP1 receptor. The essentials: (§2)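 SK-N-MC membranes (cells grown in DMEM, detached with PBS/0.02% EDTA, homogenized, pellet in Tris buffer pH 7.40 with 1% BSA, 0.1% bacitracin, stored -80 °C) diluted 1:10 in assay buffer (50 mM Tris, 150 mM NaCl, 5 mM MgCl2, 1 mM EDTA, pH 7.40).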
Calcitonin gene-related peptide type 1 receptor (Homo sapiens, UniProt Q16602), sequence (Q16602 whole entry): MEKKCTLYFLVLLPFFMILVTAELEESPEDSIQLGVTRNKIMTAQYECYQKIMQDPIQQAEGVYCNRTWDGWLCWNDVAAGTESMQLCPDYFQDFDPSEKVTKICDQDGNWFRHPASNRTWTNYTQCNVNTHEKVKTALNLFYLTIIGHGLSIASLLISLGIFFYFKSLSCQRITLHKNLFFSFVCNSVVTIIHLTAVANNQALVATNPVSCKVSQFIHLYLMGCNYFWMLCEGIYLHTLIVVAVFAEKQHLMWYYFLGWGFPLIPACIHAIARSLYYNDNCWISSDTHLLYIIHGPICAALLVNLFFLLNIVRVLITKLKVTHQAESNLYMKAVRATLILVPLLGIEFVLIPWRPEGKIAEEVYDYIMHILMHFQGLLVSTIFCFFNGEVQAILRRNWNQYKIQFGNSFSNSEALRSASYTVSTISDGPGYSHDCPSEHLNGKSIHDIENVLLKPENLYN

Test [2] addresses Calcitonin gene-related peptide type 1 receptor (Homo sapiens, UniProt O60894+Q16602). The description is as §1. The essentials: as §2

Calcitonin gene-related peptide type 1 receptor (Homo sapiens, UniProt O60894+Q16602), sequence (Q16602 whole entry, one chain of several): as the sequence (Q16602 whole entry) above

With `CC(C)[C@H](NC(=O)[C@H](CC(N)=O)NC(=O)[C@H](NC(=O)[C@@H]1CCCN1C(=O)[C@@H](NC(=O)[C@@H](N)Cc1ccc(O)cc1)C(C)C)[C@@H](C)O)C(=O)NCC(=O)N[C@@H](CO)C(=O)N[C@@H](CCC(=O)O)C(=O)N[C@@H](C)C(=O)N[C@@H](Cc1ccccc1)C(=O)O`, the IC50 (in general, the concentration needed to halve the response being measured) in test [1] was “No displacement”.

In the case of H-YVPTNVGSE-OH, the IC50 entry in test [1] was “No displacement”.

Take `C[C@H](NC(=O)[C@@H](N)Cc1ccc(O)cc1)C(=O)N[C@@H](Cc1ccccc1)C(=O)O` (H-Tyr-Ala-Phe-OH): in test [1], the half-inhibitory concentration (IC50) result is “No displacement”.

For the compound H-YVPTNVGSEFF-OH, the IC50 entry in test [1] was “No displacement”.

On to H-YVPTNVGFEAF-OH, for which, in test [1], the IC50 entry was “No displacement”.

In the case of `CC(C)[C@H](NC(=O)[C@H](CC(N)=O)NC(=O)[C@@H](NC(=O)[C@@H]1CCCN1C(=O)[C@H](NC(=O)[C@@H](N)Cc1ccc(O)cc1)C(C)C)[C@@H](C)O)C(=O)NCC(=O)N[C@@H](CO)C(=O)N[C@@H](CCC(=O)O)C(=O)N[C@@H](C)C(=O)N[C@@H](Cc1ccccc1)C(=O)O`, the concentration for half-maximal inhibition (IC50) in test [1] amounted to 19 µM.

Turning to H-YVPTNVG-OH, the half-inhibitory concentration (IC50) entry in test [1] is reported as “No displacement”.

Turning to `CC(C)[C@H](NC(=O)[C@@H](N)Cc1ccc(O)cc1)C(=O)N1CCC[C@H]1C(=O)N[C@H](C(=O)O)[C@@H](C)O` (H-YVPT-OH), the IC50 entry in test [1] is recorded as “No displacement”.

In the case of `CC(C)[C@H](NC(=O)[C@H](CC(N)=O)NC(=O)[C@@H](NC(=O)[C@@H]1CCCN1C(=O)[C@@H](NC(=O)[C@@H](N)Cc1ccc(O)cc1)C(C)C)[C@@H](C)O)C(=O)NCC(=O)N[C@@H](CO)C(=O)N[C@H](CCC(=O)O)C(=O)N[C@@H](C)C(=O)N[C@@H](Cc1ccccc1)C(=O)O`, the IC50 entry in test [1] is reported as “No displacement”.

Take H-YVPFNVGSEAF-OH: in test [1], the IC50 entry is recorded as “No displacement”.

For H-YGSEAF-OH, the half-inhibitory concentration (IC50) entry in test [1] is on record as “No displacement”.

In the case of H-YVATNVGSEAF-OH, in test [1], the IC50 entry is recorded as “No displacement”.

For H-YVPTNVGS-OH, the IC50 result in test [1] is “No displacement”.

For H-YVPTNVASEAF-OH, the IC50 entry in test [1] is reported as “No displacement”.

With H-YVPTNFGSEAF-OH, the concentration for half-maximal inhibition (IC50) result in test [1] is reported as “No displacement”.

As for H-YVPTNVGSEA-OH, the IC50 result in test [1] is reported as “No displacement”.

On to `CC(C)[C@H](NC(=O)[C@@H](N)Cc1ccc(O)cc1)C(=O)N1CCC[C@H]1C(=O)N[C@H](C(=O)N[C@@H](CC(N)=O)C(=O)N[C@@H](C(=O)NCC(=O)N[C@@H](CO)C(=O)N[C@@H](CCC(=O)O)C(=O)N[C@@H](C)C(=O)N[C@@H](Cc1ccccc1)C(=O)O)C(C)C)[C@@H](C)O`, for which the IC50 result in test [1] was “No displacement”.

Turning to H-YVGSEAF-OH, the IC50 entry in test [1] is “No displacement”.

With H-YVPTNV-OH, the concentration for half-maximal inhibition (IC50) entry in test [1] is recorded as “No displacement”.

For the compound H-YVPTNVFSEAF-OH, the IC50 entry in test [1] is reported as “No displacement”.

As for H-YNVGSEAF-OH, the IC50 result in test [1] is given as “No displacement”.

Consider H-YSEAF-OH, for which the IC50 entry in test [1] was “No displacement”.

As to `CC(C)[C@H](NC(=O)[C@H](CC(=O)O)NC(=O)[C@@H](NC(=O)[C@@H]1CCCN1C(=O)[C@@H](NC(=O)[C@@H](N)Cc1ccccc1)C(C)C)[C@@H](C)O)C(=O)NCC(=O)N1Cc2ccccc2C[C@H]1C(=O)N[C@@H](Cc1ccccc1)C(=O)N[C@@H](C)C(=O)N[C@@H](Cc1ccccc1)C(N)=O` (H-FVPTDVG[Tic]FAF-NH2), in test [1], the IC50 is 0.146 µM.

In the case of H-YVPANVGSEAF-OH, the IC50 entry in test [1] was “No displacement”.

Turning to H-YVPTNAGSEAF-OH, the IC50 result in test [1] was “No displacement”.

In the case of `C[C@H](NC(=O)[C@H](CCC(=O)O)NC(=O)[C@@H](N)Cc1ccc(O)cc1)C(=O)N[C@@H](Cc1ccccc1)C(=O)O` (H-YEAF-OH), the IC50 entry in test [1] is reported as “No displacement”.

Turning to `CC(C)[C@H](NC(=O)[C@H](CC(N)=O)NC(=O)[C@@H](NC(=O)[C@@H]1CCCN1C(=O)[C@@H](NC(=O)[C@@H](N)Cc1ccc(O)cc1)C(C)C)[C@@H](C)O)C(=O)NCC(=O)N[C@@H](CO)C(=O)N[C@@H](CCC(=O)O)C(=O)N[C@@H](C)C(=O)N[C@H](Cc1ccccc1)C(=O)O`, the 50% inhibitory concentration (IC50) result in test [1] is “No displacement”.

Take `CC(C)[C@H](NC(=O)[C@@H](N)Cc1ccc(O)cc1)C(=O)N1CCC[C@H]1C(=O)O` (H-Tyr-Val-Pro-OH): the IC50 entry in test [1] was “No displacement”.

For H-YVPTN-OH, in test [1], the half-inhibitory concentration (IC50) result is on record as “No displacement”.

For the compound H-FVPTDVGSQAF-OH, the concentration for half-maximal inhibition (IC50) in test [2] came out at 1.2 µM.

With H-YVPTNVGSEAA-OH, the concentration for half-maximal inhibition (IC50) entry in test [1] is “No displacement”.
